Assay results published in ChEMBL document CHEMBL4219150, “Fragment-Based Approach to Targeting Inosine-5'-monophosphate Dehydrogenase (IMPDH) from Mycobacterium tuberculosis” (J Med Chem, 2018).
Converted amounts (≈) assume the structure as drawn.

Each molecule was assayed against Inosine-5'-monophosphate dehydrogenase (Mycobacterium tuberculosis (strain ATCC 25618 / H37Rv)) (UniProt P9WKI7) (assay: Uncompetitive inhibition of Mycobacterium tuberculosis H37Rv IMPDH assessed as reduction in NADH production preincubated for 5 mins followed by substrate IMP addition at increasing concentration measured for 32 mins in presence of a constant concentration of NAD+ by Lineweaver-Burk plot analysis). Conditions: not given.
Sequence of Inosine-5'-monophosphate dehydrogenase (Mycobacterium tuberculosis (strain ATCC 25618 / H37Rv)) (P9WKI7 whole entry): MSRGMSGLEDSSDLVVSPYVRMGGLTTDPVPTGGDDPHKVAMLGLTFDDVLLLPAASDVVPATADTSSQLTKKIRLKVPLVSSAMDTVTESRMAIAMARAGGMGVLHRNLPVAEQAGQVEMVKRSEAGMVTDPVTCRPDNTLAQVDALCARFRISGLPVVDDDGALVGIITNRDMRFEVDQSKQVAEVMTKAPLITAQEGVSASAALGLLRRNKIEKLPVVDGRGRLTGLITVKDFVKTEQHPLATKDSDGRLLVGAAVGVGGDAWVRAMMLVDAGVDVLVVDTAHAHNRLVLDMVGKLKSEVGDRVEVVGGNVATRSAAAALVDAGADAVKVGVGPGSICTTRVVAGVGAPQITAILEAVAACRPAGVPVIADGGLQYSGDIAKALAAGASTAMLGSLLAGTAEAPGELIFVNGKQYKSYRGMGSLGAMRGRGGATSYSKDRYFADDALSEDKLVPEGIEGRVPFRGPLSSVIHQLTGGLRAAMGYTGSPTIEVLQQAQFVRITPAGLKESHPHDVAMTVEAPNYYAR

Row | SMILES | alphaKi [µM]
1 | COc1ccc(OC(C)C(=O)Nc2ccc(I)cc2)cc1 (stereo not given) | 0.603

These molecules were tested on Mycobacterium tuberculosis (assay: Antibacterial activity against Mycobacterium tuberculosis). Conditions: not given.
Type: functional
How it was run: (§1)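 Mtb H37Rv grown to mid-exponential phase in Middlebrook 7H9 with OADC, 0.2% glycerol, 0.05% Tween-80. Compounds in DMSO (1%) tested at 8 concentrations; rifampin and isoniazid as positive controls. ~10^5 bacteria per well, 37°C for 7 d, then Alamar Blue for a further 24 h at 37°C. Fluorescence read at ex 544/em 590 nm. Data normalised to min/max inhibition controls; MIC90 taken from the dose-response curve.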

Row | SMILES | MIC [µM]
2 | Cc1n[nH]c(C)c1S(=O)(=O)Nc1ccc2c[nH]nc2c1 | 2 (≈ 0.583 µg/mL)
3 | O=C(C1CCCCC1)N1CCN(S(=O)(=O)c2ccc3cnccc3c2)CC1 | 1.9 (≈ 0.736 µg/mL)

These molecules were tested on Mycobacterium tuberculosis (assay: Antibacterial activity against Mycobacterium tuberculosis ATCC 27294 after 7 days by broth microdilution method). Conditions: ATCC 27294, 168 h.
Type: functional

Row | SMILES | MIC [µM]
4 | C=C(C)c1cccc(C(C)(C)NC(=O)Nc2ccc(Cl)c(C(=O)N(C)C)c2)c1 | 5 (≈ 2 µg/mL)
5 | COc1c(C)c2c(c(O)c1C/C=C(\C)Cn1cc(COC[C@H]3O[C@@H](n4cnc5c(N)ncnc54)[C@H](O)[C@@H]3O)nn1)C(=O)OC2 | 100 (≈ 60.9 µg/mL)

What follows are molecules tested on Mycobacterium tuberculosis (assay: Antibacterial activity against Mycobacterium tuberculosis after 7 days by Alamar Blue assay). Conditions: 168 h.
Type: functional
How it was run: as §1

Row | SMILES | MIC [µM]
6 | COc1ccc(OC(C)C(=O)Nc2ccc(I)cc2)cc1 (stereo not given) | 12.5 (≈ 4.97 µg/mL)

The molecules below were run on Mycobacterium tuberculosis (assay: Antibacterial activity against Mycobacterium tuberculosis H37Rv assessed as inhibition of bacterial growth after 7 days by alamar blue fluorescence-based broth microdilution assay). Conditions: 168 h.
Type: functional
How it was run: as §1

Row | SMILES | MIC90 [µM]
7 | CC(Oc1ccc(-c2cn(C)cn2)cc1)C(=O)Nc1nc(-c2ccc(I)cc2)c[nH]1 (stereo not given) | ≥ 50
8 | CC(Oc1ccc(-c2cn(C)cn2)cc1)C(=O)Nc1nc(-c2ccc(Br)cc2)c[nH]1 (stereo not given) | ≥ 50
9 | CC(Oc1ccc(-c2cn(C)cn2)cc1)C(=O)Nc1nc(-c2ccccc2)c[nH]1 (stereo not given) | ≥ 50
10 | CC(Oc1ccc(-c2cn(C)cn2)cc1)C(=O)Nc1ccc(I)cc1 (stereo not given) | ≥ 50
11 | CC(Oc1ccc(-c2cn(C)cn2)cc1)C(=O)Nc1nc(-c2ccc(Br)cc2)co1 (stereo not given) | ≥ 50
12 | CC(Oc1ccc(-c2cn(C)cn2)cc1)C(=O)Nc1nc(-c2ccc(N3CCOCC3)cc2)c[nH]1 (stereo not given) | ≥ 50
13 | COc1ccc(-c2c[nH]c(NC(=O)C(C)Oc3ccc(-c4cn(C)cn4)cc3)n2)cc1 (stereo not given) | ≥ 50
14 | CC(Oc1ccc(-c2cn(C)cn2)cc1)C(=O)Nc1ccccc1 (stereo not given) | ≥ 50
15 | C[C@H](Oc1ccc(-c2cn(C)cn2)cc1)C(=O)Nc1nc(-c2ccc(Br)cc2)c[nH]1 | ≥ 50
